From PubChem BioAssay
Activity calls are given as the source filed them.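 The calls were made as follows, unless noted: active = viability loss from added drug above about 55%, and viability with drug at most 40%, in both replicates (limit read from the data, passing the limit was not always enough); inconclusive = both conditions met in only one replicate; inactive = neither replicate meets both conditions.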

What was measured:
[1] = Her2 expression decrease, cell viability multiplex – SKBR3 breast tumor cells, AlphaScreen, ATP viability, primary screen (AID 461;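 active = Her2 level under about 52% in both replicate screens, with viability over 70% of control, limit read from the data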;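 as to Her2 level: lower value means less Her2 protein in the cells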;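 as to viability: percent of carrier control wells set as 100% viability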); conditions: SKBR3 Her2 protein level, 18-24 h, measured here: SKBR3 viability, ATP luminescence, at 10 µM
[2] = biological target: Receptor tyrosine-protein kinase erbB-2 (Homo sapiens) (UniProt P04626); experiment: as above; conditions: 18-24 h, at 10 µM, stronger effect = lower value
Sequence of Receptor tyrosine-protein kinase erbB-2 (Homo sapiens) (P04626 whole entry, looked up): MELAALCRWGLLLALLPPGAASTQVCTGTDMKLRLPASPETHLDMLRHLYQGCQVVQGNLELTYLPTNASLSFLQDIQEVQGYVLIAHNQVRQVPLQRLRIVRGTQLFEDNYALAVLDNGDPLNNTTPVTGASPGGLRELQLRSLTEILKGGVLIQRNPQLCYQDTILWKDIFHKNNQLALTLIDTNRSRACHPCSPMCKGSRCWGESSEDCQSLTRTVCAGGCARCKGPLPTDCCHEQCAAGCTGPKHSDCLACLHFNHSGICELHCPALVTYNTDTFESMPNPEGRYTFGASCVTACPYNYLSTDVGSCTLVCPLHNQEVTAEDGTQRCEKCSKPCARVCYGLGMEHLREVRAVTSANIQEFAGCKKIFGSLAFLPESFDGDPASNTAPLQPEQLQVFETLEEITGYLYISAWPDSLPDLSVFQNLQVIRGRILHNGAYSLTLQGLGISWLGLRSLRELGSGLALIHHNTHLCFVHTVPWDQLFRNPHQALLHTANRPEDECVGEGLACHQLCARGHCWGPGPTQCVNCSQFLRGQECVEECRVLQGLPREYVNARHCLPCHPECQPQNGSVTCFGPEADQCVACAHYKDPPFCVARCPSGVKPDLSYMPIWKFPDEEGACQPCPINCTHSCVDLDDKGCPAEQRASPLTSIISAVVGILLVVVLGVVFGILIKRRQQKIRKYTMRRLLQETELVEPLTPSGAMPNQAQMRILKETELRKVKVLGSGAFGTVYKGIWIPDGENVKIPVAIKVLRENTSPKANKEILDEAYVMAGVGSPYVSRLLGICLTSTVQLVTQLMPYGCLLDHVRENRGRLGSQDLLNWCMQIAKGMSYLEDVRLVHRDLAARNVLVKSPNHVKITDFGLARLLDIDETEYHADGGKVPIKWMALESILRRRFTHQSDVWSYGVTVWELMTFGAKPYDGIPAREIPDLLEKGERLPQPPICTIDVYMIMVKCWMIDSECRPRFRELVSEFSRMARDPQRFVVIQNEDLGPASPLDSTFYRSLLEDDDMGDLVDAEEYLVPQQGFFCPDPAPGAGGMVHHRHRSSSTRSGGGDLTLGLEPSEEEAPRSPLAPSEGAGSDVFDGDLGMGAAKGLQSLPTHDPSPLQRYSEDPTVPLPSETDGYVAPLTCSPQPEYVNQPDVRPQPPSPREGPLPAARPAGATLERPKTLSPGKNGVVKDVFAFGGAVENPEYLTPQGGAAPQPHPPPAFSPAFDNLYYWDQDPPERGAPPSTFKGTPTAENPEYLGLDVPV

[3] = reduced viability of SK-BR-3 breast cancer cells – cell-based, 24 h, human, pilot screen (AID 572;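 active = viability at or below 10% of carrier control in both of two separate runs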;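 also: compound exposure lasted between 18 and 24 h rather than exactly 24 h; 100% = carrier-treated control wells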); conditions: SK-BR-3 viability, CellTiter-Glo luminescence, at 10 µM, stronger effect = lower value
[4] = HUVEC growth inhibition – cell-based, human, primary screen (AID 575;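 active = viability at or below 30% in both replicate assays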;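 also: 100% = median of untreated cell wells with 0.1% DMSO on each plate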); conditions: HUVEC proliferation, CellTiter-Glo luminescence, 72 h; at 10 µM; stronger effect = lower value
Method in brief: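 Test system: primary human umbilical vein endothelial cells. Quantity: 1250 cells/well. Compound: single 10 µM dose, 0.1% DMSO, from 5x medium stock. Timing: 72 h treatment at 37 °C. Detection: ATP-based CellTiter-Glo luminescent read. Benchmarks: vehicle and MePR control wells. Format: 384-well plates coated with collagen.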

[5] = H69AR cell proliferation blockers – human, duplicate replicates, primary screen (AID 580;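 active = viability at or under a set limit in both replicates, limit being median viability minus 3 SD, cut at about 48% in these data, passing the limit was not always enough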;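 also: 100% = mean luminescence of untreated wells and 0% = no signal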); conditions: H69AR lung tumor cells viability, ATP luminescence, 72 h; at 10 µM; stronger effect = lower value
[6] = MRP1 drug-resistance reversers in H69AR cells – cell-based, doxorubicin co-treatment, pilot screen (AID 601); conditions: CellTiter-Glo, 72 h, at 10 µM; for differential viability (reversal): stronger effect = higher value
[7] = yeast transport mutant growth inhibition pilot in 384-well plates, post-Golgi transport modulator project (AID 636; in the data active = inhibition above about 31%); conditions: absorbance 615 nm, about 18 h, stronger effect = higher value
[8] = growth suppression of yeast trafficking mutant, preliminary HTS, modulators of trafficking downstream of Golgi apparatus project, 1536-format plate, OD 615 nm (AID 637; in the data active = inhibition above about 30%); conditions: yeast transport mutant growth, absorbance 615 nm, 18 h; stronger effect = higher value
[9] = H69AR cells + 2 uM doxorubicin, measured here: viability with 2 uM doxorubicin, stronger effect = lower value
[10] = H69AR cells, compound alone cytotoxicity

| SMILES | viability [1] | Her2 level [2] | viability [3] | viability [4] | viability [5] | differential viability (reversal) ([6]; H69AR cells + 2 uM doxorubicin) | viability [6, 9] | viability [6, 10] | inhibition [7] | inhibition [8] |
| --- | --- | --- | --- | --- | --- | --- | --- | --- | --- | --- |
| CCOC(=O)c1c(C)[nH]c(C(=O)Cn2c(=O)oc3ccccc32)c1C | 102% | 93.5% (inactive) | 102% (inactive) | 108% (inactive) | 89.5% (inactive) | 2.91% (inactive) | 86.6% | 89.5% | -3.97% (inactive) | 0.33% (inactive) |
| CCCCc1ccc(NC(=O)c2c(C)noc2C)cc1 | 105% | 94.5% (inactive) | 105% (inactive) | 96% (inactive) | 89.4% (inactive) | 0.065% (inactive) | 89.3% | 89.4% | -3.68% (inactive) | 4.43% (inactive) |
| COc1ccc(N(CC(=O)NC2CCCC2)C(=O)Cn2nnc(-c3ccc(C)cc3)n2)cc1 | 79% | 99.5% (inactive) | 79% (inactive) | 95.5% (inactive) | 89.1% (inactive) | -4.01% (inactive) | 93.1% | 89.1% | 2.76% (inactive) | -7.58% (inactive) |
| COc1ccc(OC(C)C(=O)N2CC(C)OC(C)C2)cc1 (stereo not given) | 100% | 102% (inactive) | 100% (inactive) | 97.3% (inactive) | 100% (inactive) | -1.02% (inactive) | 101% | 100% | -5% (inactive) | 0.16% (inactive) |
| CCOC(=O)C(NC(=O)C1CCCN1C(=O)OCc1ccccc1)C(=O)OCC (stereo not given) | 104% | 94.5% (inactive) | 104% (inactive) | 98.2% (inactive) | 99.8% (inactive) | 3.49% (inactive) | 96.3% | 99.8% | -1.58% (inactive) | -1.77% (inactive) |
| CC(=O)Nc1ccccc1-c1nc2ccc(C(=O)N3CCN(c4ccccc4)CC3)cc2[nH]c1=O | 99.5% | 88% (inactive) | 99.5% (inactive) | 86.2% (inactive) | 93.4% (inactive) | -1.66% (inactive) | 95% | 93.4% | -1.33% (inactive) | 1.15% (inactive) |
| O=C(c1ccco1)N1CCN(S(=O)(=O)c2ccc(C3CCCCC3)cc2)CC1 | 96% | 97.5% (inactive) | 96% (inactive) | 99.9% (inactive) | 85.6% (inactive) | 0.505% (inactive) | 85.1% | 85.6% | -4.53% (inactive) | 2.42% (inactive) |
| CCOC(=O)c1ccc(COC(=O)CCc2nc3ccccc3[nH]c2=O)o1 | 92% | 96.5% (inactive) | 92% (inactive) | 100% (inactive) | 92.1% (inactive) | -4.18% (inactive) | 96.2% | 92.1% | -1.32% (inactive) | 5.08% (inactive) |
| Cc1cc(-n2c(C)cc(C(=O)CSc3nc4ccccc4c(=O)n3Cc3ccco3)c2C)no1 | 105% | 83.5% (inactive) | 105% (inactive) | 92.2% (inactive) | 93.8% (inactive) | 4.09% (inactive) | 89.7% | 93.8% | -6.8% (inactive) | -1.43% (inactive) |
| O=C(CCn1nc(-c2ccccc2)ccc1=O)N1CCCC1 | 97% | 96% (inactive) | 97% (inactive) | 114% (inactive) | 94.4% (inactive) | -0.505% (inactive) | 94.9% | 94.4% | -4.74% (inactive) | 0.48% (inactive) |
| COc1cccc(CN(C)CC(=O)NC(=O)NCc2ccco2)c1 | 106% | 100% (inactive) | 106% (inactive) | 92.7% (inactive) | 84.7% (inactive) | 5.36% (inactive) | 79.4% | 84.7% | 0.92% (inactive) | 21.4% (inactive) |
| CCNC(=O)N(C(=O)NCC)n1c(C)nnc1C | 100% | 90% (inactive) | 100% (inactive) | 105% (inactive) | 104% (inactive) | 18.7% (inactive) | 85.3% | 104% | -5.33% (inactive) | 1.48% (inactive) |
| Cc1ccc(NC(=O)CCC(=O)OCC(F)(F)C(F)F)cc1 | 98% | 106% (inactive) | 98% (inactive) | 117% (inactive) | 103% (inactive) | -1.04% (inactive) | 104% | 103% | -0.65% (inactive) | -7.67% (inactive) |
| O=C(NCc1ccccn1)Nc1ccc2c(c1)OCO2 | 100% | 102% (inactive) | 100% (inactive) | 78.7% (inactive) | 92.4% (inactive) | 4.97% (inactive) | 87.4% | 92.4% | -2.37% (inactive) | -0.95% (inactive) |
| COC(=O)c1ccc(CSc2nc3c(cnn3-c3ccc(F)cc3)c(=O)[nH]2)o1 | 99% | 101% (inactive) | 99% (inactive) | 65.3% (inactive) | 92.5% (inactive) | -4.38% (inactive) | 96.9% | 92.5% | -2.19% (inactive) | -1.9% (inactive) |
| Cc1c(C(=O)O)c(-c2ccccc2)nn1-c1ccccc1 | 103% | 104% (inactive) | 103% (inactive) | 96.9% (inactive) | 92.1% (inactive) | 4.64% (inactive) | 87.5% | 92.1% | -2.99% (inactive) | -2.3% (inactive) |
